Results taken from ChEMBL document CHEMBL3112531, “Synthesis and evaluation of 4-(2-pyrimidinylamino) benzamides inhibitors of hedgehog signaling pathway” (Bioorg Med Chem Lett, 2014).
Each block holds one compound with its values, some of them ahead of it.

Columns and labels:
[1] = Inhibition of hedgehog signaling pathway in mouse NIH/3T3 cells by Gli1-luciferase reporter gene assay; type: cell-based; settings: NIH3T3
[2] = Ratio of GDC-0449 IC50 to compound IC50 for hedgehog signaling pathway in mouse NIH/3T3 cells by Gli1-luciferase reporter gene assay; type: cell-based
[3] = Oral bioavailability in Sprague-Dawley rat at 5 mg/kg; type: ADME, organism-based; settings: in vivo
Outline: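 Oral dosing of SD rats at 5 mg/kg in 0.5% HPMC + 0.3% Tween-80 (pH 2.8), with blood samples n = 3, alongside iv dosing at 1 mg/kg in 5% DMA + 5% Tween-80. Plasma concentration–time data were analysed noncompartmentally.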

[4] = Half life in Sprague-Dawley rat at 5 mg/kg, po; type: ADME, organism-based; parameters: dose 5 mg/kg, route oral; settings: in vivo
Outline: (§1)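 SD rats dosed orally at 5 mg/kg in 0.5% HPMC + 0.3% Tween-80 (pH 2.8). Blood samples (n = 3) were centrifuged at 4000 rpm for 5 min at 4 °C. Plasma concentration–time data were analysed noncompartmentally.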

[5] = Mean residence time (0 to t) in Sprague-Dawley rat at 5 mg/kg, po; type: ADME, organism-based; parameters: dose 5 mg/kg, route oral; settings: in vivo; outline: as §1
[6] = Clearance in Sprague-Dawley rat at 5 mg/kg, po; type: ADME, organism-based; parameters: dose 5 mg/kg, route oral; settings: in vivo; outline: as §1
Rattus norvegicus [7] = test: Volume of distribution at steady state in Sprague-Dawley rat at 5 mg/kg, po; type: ADME, organism-based; parameters: dose 5 mg/kg, route oral; settings: in vivo; outline: as §1
[8] = AUC in Sprague-Dawley rat at 5 mg/kg, po; type: ADME, organism-based; parameters: dose 5 mg/kg, route oral; settings: plasma; outline: as §1
[9] = Cmax in Sprague-Dawley rat at 5 mg/kg, po; type: ADME, organism-based; parameters: dose 5 mg/kg, route oral; settings: in vivo; outline: as §1
[10] = Half life in Sprague-Dawley rat at 1 mg/kg, iv; type: ADME, organism-based; parameters: dose 1 mg/kg, route intravenous; settings: in vivo
Outline: (§2)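 SD rats given a single 1 mg/kg iv dose in 5% DMA + 5% Tween-80. Plasma concentration–time data were analysed by a noncompartmental approach.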

Rattus norvegicus [11] = test: (§3) Mean residence time (0 to t) in Sprague-Dawley rat at 1 mg/kg, iv; type: ADME, organism-based; parameters: dose 1 mg/kg, route intravenous; settings: in vivo; outline: as §2
Rattus norvegicus [12] = test: (§4) Volume of distribution at steady state in Sprague-Dawley rat at 1 mg/kg, iv; type: ADME, organism-based; parameters: dose 1 mg/kg, route intravenous; settings: in vivo; outline: as §2
[13] = AUC in Sprague-Dawley rat at 1 mg/kg, iv; type: ADME, organism-based; parameters: dose 1 mg/kg, route intravenous; settings: plasma; outline: as §2
[14] = Cmax in Sprague-Dawley rat at 1 mg/kg, iv; type: ADME, organism-based; parameters: dose 1 mg/kg, route intravenous; settings: in vivo; outline: as §2
[15] = as §3; type: ADME, organism-based; parameters: dose 1 mg/kg, route intravenous; settings: Sprague-Dawley, in vivo; outline: as §2
[16] = Clearance in Sprague-Dawley rat at 1 mg/kg, iv; type: ADME, organism-based; parameters: dose 1 mg/kg, route intravenous; settings: in vivo; outline: as §2
[17] = as §4; type: ADME, organism-based; parameters: dose 1 mg/kg, route intravenous; settings: Sprague-Dawley, in vivo, read-out: Vdss; outline: as §2

Compound: Cc1ccc(CN(C)C(C)C)cc1NC(=O)c1ccc(Nc2ncc(C)c(-c3ccc(OC(F)(F)F)cc3)n2)cc1
- IC50 [1]: 0.89 nM

Compound: Cc1ccc(CNC2CCCC2)cc1NC(=O)c1ccc(Nc2ncc(C)c(-c3ccc(OC(F)(F)F)cc3)n2)cc1
- IC50 [1]: 1.6 nM

Compound: Cc1ccc(CNC(C)(C)C)cc1NC(=O)c1ccc(Nc2ncc(C)c(-c3cnn(C)c3)n2)cc1
- IC50 [1]: 18.1 nM

Compound: Cc1ccc(CN(C2CCCCC2)C2CCCCC2)cc1NC(=O)c1ccc(Nc2ncc(C)c(-c3ccc(OC(F)(F)F)cc3)n2)cc1
- IC50 [1]: 2.7 nM

Compound: Cc1ccc(CN2C[C@@H](C)O[C@@H](C)C2)cc1NC(=O)c1ccc(Nc2ncc(C)c(-c3cnn(C)c3)n2)cc1
- IC50 [1]: 8.4 nM

Compound: Cc1ccc(CN2CCC[C@@H]2CN2CCCC2)cc1NC(=O)c1ccc(Nc2ncc(C)c(-c3ccc(OC(F)(F)F)cc3)n2)cc1
- IC50 [1]: 3.9 nM

Compound: Cc1ccc(CN2CCC(N3CCCCC3)CC2)cc1NC(=O)c1ccc(Nc2ncc(C)c(-c3ccc(OC(F)(F)F)cc3)n2)cc1
- IC50 [1]: 19.5 nM

Compound: Cc1ccc(CN2CCN(c3ccccc3)CC2)cc1NC(=O)c1ccc(Nc2ncc(C)c(-c3ccc(OC(F)(F)F)cc3)n2)cc1
- IC50 [1]: 2 nM

Compound: Cc1ccc(CN(C)C)cc1NC(=O)c1ccc(Nc2ncc(C)c(-c3ccc(OC(F)(F)F)cc3)n2)cc1
- IC50 [1]: 0.59 nM

Compound: Cc1ccc(CN(C)CCCN(C)C)cc1NC(=O)c1ccc(Nc2ncc(C)c(-c3ccc(OC(F)(F)F)cc3)n2)cc1
- IC50 [1]: 35.3 nM

Compound: Cc1ccc(CN2CCCC2)cc1NC(=O)c1ccc(Nc2ncc(C)c(-c3cnn(C)c3)n2)cc1
- IC50 [1]: 9.2 nM

Compound: Cc1ccc(CN(CCO)CCO)cc1NC(=O)c1ccc(Nc2ncc(C)c(-c3cnn(C)c3)n2)cc1
- IC50 [1]: 31.9 nM

Compound: Cc1ccc(CN2CCOCC2)cc1NC(=O)c1ccc(Nc2ncc(C)c(-c3cnn(C)c3)n2)cc1
- bioavailability [3]: 63.6%
- half-life [4]: 84 min
- MRT last [5]: 2.4 h
- CL/F [6]: 23.9 mL/min/kg
- Vdss (Rattus norvegicus [7]): 2.9 L/kg
- AUC [8]: 3800 ng·h/mL
- Cmax [9]: 1500 ng/mL
- half-life [10]: 48 min
- MRT last [15]: 48.6 min
- clearance [16]: 14.3 mL/min/kg
- Vd [17]: 0.9 L/kg
- AUC [13]: 1200 ng·h/mL
- Cmax [14]: 2100 ng/mL
- IC50 [1]: 1.3 nM

Compound: Cc1ccc(CNCc2ccco2)cc1NC(=O)c1ccc(Nc2ncc(C)c(-c3ccc(OC(F)(F)F)cc3)n2)cc1
- IC50 [1]: 2.5 nM

Compound: Cc1ccc(CNCCN2CCCCC2)cc1NC(=O)c1ccc(Nc2ncc(C)c(-c3ccc(OC(F)(F)F)cc3)n2)cc1
- IC50 [1]: 33.6 nM

Compound: Cc1ccc(CN2CCCc3ccccc32)cc1NC(=O)c1ccc(Nc2ncc(C)c(-c3ccc(OC(F)(F)F)cc3)n2)cc1
- IC50 [1]: 2.4 nM

More lines, main results first:

- IC50 [1]: 1.6 nM
Compound: Cc1ccc(CN2CC3CCCC3C2)cc1NC(=O)c1ccc(Nc2ncc(C)c(-c3ccc(OC(F)(F)F)cc3)n2)cc1 (stereo not drawn)

- IC50 [1]: 1.5 nM
Compound: Cc1ccc(CN2CCc3sccc3C2)cc1NC(=O)c1ccc(Nc2ncc(C)c(-c3ccc(OC(F)(F)F)cc3)n2)cc1

- IC50 [1]: 0.45 nM
Compound: Cc1ccc(CN2CCN(C)CC2)cc1NC(=O)c1ccc(Nc2ncc(C)c(-c3ccc(OC(F)(F)F)cc3)n2)cc1

- IC50 [1]: 0.77 nM
Compound: CCN1CCN(Cc2ccc(C)c(NC(=O)c3ccc(Nc4ncc(C)c(-c5ccc(OC(F)(F)F)cc5)n4)cc3)c2)CC1

- IC50 [1]: 0.34 nM
Compound: Cc1ccc(CN2CCSCC2)cc1NC(=O)c1ccc(Nc2ncc(C)c(-c3ccc(OC(F)(F)F)cc3)n2)cc1
- Ratio IC50 [2]: 7

- IC50 [1]: 10.5 nM
Compound: Cc1ccc(CN2CCNCC2)cc1NC(=O)c1ccc(Nc2ncc(C)c(-c3ccc(OC(F)(F)F)cc3)n2)cc1

- IC50 [1]: 0.43 nM
Compound: Cc1ccc(CN2CCCC2)cc1NC(=O)c1ccc(Nc2ncc(C)c(-c3ccc(OC(F)(F)F)cc3)n2)cc1
- Ratio IC50 [2]: 7

- bioavailability [3]: 46.3%
- half-life [4]: 348 min
- MRT last [5]: 6.6 h
- CL/F [6]: 32.8 mL/min/kg
- Vdss (Rattus norvegicus [7]): 16.3 L/kg
- AUC [8]: 2400 ng·h/mL
- Cmax [9]: 280 ng/mL
- half-life [10]: 432 min
- MRT (Rattus norvegicus [11]): 4.1 h
- Vdss (Rattus norvegicus [12]): 7.4 L/kg
- AUC [13]: 1300 ng·h/mL
- Cmax [14]: 1200 ng/mL
- IC50 [1]: 0.53 nM
Compound: Cc1ccc(CN2CCOCC2)cc1NC(=O)c1ccc(Nc2ncc(C)c(-c3ccc(OC(F)(F)F)cc3)n2)cc1
- Ratio IC50 [2]: 7

- IC50 [1]: 2 nM
Compound: Cc1ccc(CN2CCNC(=O)C2)cc1NC(=O)c1ccc(Nc2ncc(C)c(-c3ccc(OC(F)(F)F)cc3)n2)cc1
